ChEMBL document CHEMBL1143175, “Inactivation of human neutrophil elastase by 1,2,5-thiadiazolidin-3-one 1,1 dioxide-based sulfonamides” (Bioorg Med Chem, 2008)
Activity calls are given as the source filed them. The rule behind the calls is not given here.

Legend:
[1] = molecular target: T1, Neutrophil elastase (Homo sapiens) (UniProt P08246); test: Inhibition of human neutrophil elastase; conditions: TDE = time-dependent effect
T1 sequence (whole entry): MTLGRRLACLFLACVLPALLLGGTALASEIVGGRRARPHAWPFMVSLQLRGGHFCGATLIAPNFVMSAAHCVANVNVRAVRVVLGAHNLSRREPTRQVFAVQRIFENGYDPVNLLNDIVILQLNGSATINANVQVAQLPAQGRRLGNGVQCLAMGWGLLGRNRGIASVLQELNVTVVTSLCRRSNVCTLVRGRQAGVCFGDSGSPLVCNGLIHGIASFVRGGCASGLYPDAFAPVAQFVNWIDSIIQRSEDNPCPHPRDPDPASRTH
In short: (§1)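 Human neutrophil elastase, progress curve method: 10 nM enzyme added to inhibitor plus 105 µM MeOSuc-Ala-Ala-Pro-Val p-nitroanilide in 0.1 M HEPES/0.5 M NaCl, pH 7.25, 2.5% DMSO. Absorbance followed at 410 nm for 10 min and fitted to the progress curve equation. Apparent second-order constants kinact/KI determined in duplicate.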

[2] = molecular target: T2, Myeloblastin (Homo sapiens) (UniProt P24158); test: Ratio of Kinact to KI for human PR3
T2 sequence (whole entry): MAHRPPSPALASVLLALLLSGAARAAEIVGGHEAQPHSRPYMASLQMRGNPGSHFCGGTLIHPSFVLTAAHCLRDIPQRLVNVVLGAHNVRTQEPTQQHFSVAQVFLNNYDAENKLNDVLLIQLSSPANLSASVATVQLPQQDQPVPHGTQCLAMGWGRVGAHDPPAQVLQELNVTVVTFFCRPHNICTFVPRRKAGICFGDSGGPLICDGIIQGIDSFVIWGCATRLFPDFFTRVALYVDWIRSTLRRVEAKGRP
In short: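 Human proteinase 3 (34.5 nM final) with inhibitor (8.6 µM final) and Boc-Ala-Ala-NVa-SBzl plus 5,5′-dithio-bis(2-nitrobenzoic acid) in 0.1 M HEPES/0.5 M NaCl, pH 7.25. Absorbance change monitored at 410 nm for 2 min; inhibitor:enzyme ratio 250.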

[3] = molecular target: T1, Neutrophil elastase (Homo sapiens); test: Ratio of Kinact to KI for human neutrophil elastase; in short: as §1
Bos taurus [4] = species on record: Bos taurus; test: Ratio of Kobs to [I] for bovine trypsin
In short: (§2)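 Incubation method: bovine trypsin (5 µM final) incubated with excess inhibitor (0.125 mM final) in 0.025 M phosphate/0.1 M NaCl, pH 7.51, 1% DMSO, in a constant temperature bath. Aliquots taken over time, residual activity read with N-p-tosyl-Gly-Pro-Lys p-nitroanilide at 410 nm for 60 s. kobs from ln(v/v0) versus time, mean of two determinations, reported as kobs/[I].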

[5] = molecular target: T3, Cathepsin G (Homo sapiens) (UniProt P08311); test: Ratio of Kinact to KI for human cathepsin G
T3 sequence (whole entry): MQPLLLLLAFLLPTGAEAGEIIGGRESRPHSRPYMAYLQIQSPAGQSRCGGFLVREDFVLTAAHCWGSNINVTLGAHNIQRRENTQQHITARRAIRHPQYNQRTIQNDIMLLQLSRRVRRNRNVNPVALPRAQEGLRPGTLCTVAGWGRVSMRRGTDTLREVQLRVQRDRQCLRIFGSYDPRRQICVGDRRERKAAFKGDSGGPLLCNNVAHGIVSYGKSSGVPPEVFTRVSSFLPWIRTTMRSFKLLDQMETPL
In short: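 Neutrophil cathepsin G incubated with inhibitor at an [I]/[E] ratio of 250 for 30 min. Substrate N-succinyl-Ala-Ala-Pro-Phe p-nitroanilide (85 mM stock in DMSO) then added, and absorbance monitored at 410 nm for 10 min.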

Bos taurus [6] = species on record: Bos taurus; test: Inhibition of bovine trypsin; conditions: TDE = time-dependent effect; in short: as §2

SMILES	Activity [1]	Activity [2]	Ratio [3]	Ratio (Bos taurus [4])	Activity [5]	Activity (Bos taurus [6])
CCCC1C(=O)N(CS(=O)(=O)N[C@@H](CCC)C(=O)OC)S(=O)(=O)N1C (some centres undefined)	tde	inactive	34600 M⁻¹ s⁻¹	19	inactive	tde
CCCC1C(=O)N(CS(=O)(=O)N[C@@H](CO)C(=O)OC)S(=O)(=O)N1C (some centres undefined)	tde	inactive	1100 M⁻¹ s⁻¹	12	inactive	tde
CCCC1C(=O)N(CS(=O)(=O)N[C@@H](CCCCNC(=O)OCc2ccccc2)C(=O)OC)S(=O)(=O)N1C (some centres undefined)	tde	inactive	6900 M⁻¹ s⁻¹		inactive	tde
CCCC1C(=O)N(CS(=O)(=O)N[C@@H](Cc2ccccc2)C(=O)OC)S(=O)(=O)N1C (some centres undefined)	tde	inactive	41800 M⁻¹ s⁻¹	50	inactive	tde
CCCC1C(=O)N(CS(=O)(=O)N[C@@H](C)C(=O)OC)S(=O)(=O)N1C (some centres undefined)	tde	inactive	1050 M⁻¹ s⁻¹		inactive	tde

Other lines, results leading:

Activity [1]	Activity [2]	Ratio [3]	Ratio (Bos taurus [4])	Activity [5]	Activity (Bos taurus [6])	SMILES
tde	inactive	12900 M⁻¹ s⁻¹		inactive	tde	CCCC1C(=O)N(CS(=O)(=O)N[C@@H](CCCCN)C(=O)OC)S(=O)(=O)N1C (some centres undefined)
tde	inactive	16900 M⁻¹ s⁻¹	60	inactive	tde	CCCC1C(=O)N(CS(=O)(=O)N[C@@H](COCc2ccccc2)C(=O)OC)S(=O)(=O)N1C (some centres undefined)
tde	inactive	9760 M⁻¹ s⁻¹		inactive	tde	CCCC1C(=O)N(CS(=O)(=O)N[C@H](Cc2ccccc2)C(=O)OC)S(=O)(=O)N1C (some centres undefined)
